Values after ≈ are worked out from the molar mass of the structure shown. Active and inactive are the calls of the source. The rule behind the calls is not given here.
Tests used:
[1] = system: Globisporangium debaryanum; assay: Antifungal activity against Pythium debaryanum assessed as inhibition of fungal growth; type: functional; conditions: read-out: ED50 (the source's name)
Summary of the method: (§1)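 Poisoned food technique on PDA, final 250, 125, 100, 50, 25 and 10 µg/mL, diluted in acetone from a 1000 µg/mL stock; acetone-only control. A 5 mm × 5 mm plug from the growing edge of a 2-week-old colony was placed at plate centre and incubated at 28 °C until control plates were nearly fully grown. Colony diameter was measured; four replicates per treatment. Inhibition was Abbott-corrected and ED50 taken by probit analysis.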

[2] = system: Pythium aphanidermatum; assay: Antifungal activity against Pythium aphanidermatum assessed as inhibition of fungal growth; type: functional; conditions: read-out: ED50 (the source's name); summary of the method: as §1
[3] = system: Macrophomina phaseolina; assay: Antifungal activity against Macrophomina phaseolina assessed as inhibition of fungal growth; type: functional; conditions: read-out: ED50 (the source's name); summary of the method: as §1
[4] = system: Macrophomina phaseolina; assay: Antifungal activity against Rhizoctonia bataticola assessed as inhibition of fungal growth; type: functional; conditions: read-out: ED50 (the source's name); summary of the method: as §1
[5] = system: Rhizoctonia solani; assay: Antifungal activity against Rhizoctonia solani Nees assessed as inhibition of fungal growth; type: functional; conditions: read-out: ED50 (the source's name); summary of the method: as §1
[6] = system: Athelia rolfsii; assay: Antifungal activity against Athelia rolfsii assessed as inhibition of fungal growth; type: functional; conditions: Agroathelia rolfsii; read-out: ED50 (the source's name); summary of the method: as §1
[7] = system: Athelia rolfsii; assay: Antifungal activity against Athelia rolfsii in tomato plants grown on fungal infested soil assessed as healthy tomato plants stands at 0.364 mL ai/150 cm3 of soil measured 35 days after transplanting; type: functional, Agroathelia rolfsii
Summary of the method: (§2)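 Greenhouse tomato seedlings in sieved, autoclaved composted soil infested with S. rolfsii chlamydospore inoculum (potato dextrose broth, 27 °C 7 days, then water, 20 °C 3-4 weeks; 10 flasks per 2.5 kg soil; incubated ~25 °C 5-7 days). Moistened infested soil treated with fungicide per 150 cm3 soil. Checks were uninfested soil and untreated infested soil. Wilting and mortality scored weekly to 35 days; proportion symptomless plants; repeated-measures ANOVA.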

[8] = system: Athelia rolfsii; assay: Antifungal activity against Athelia rolfsii in tomato plants grown on fungal infested soil assessed as healthy tomato plants stands at 1.46 mL ai/150 cm3 of soil measured 35 days after transplanting; type: functional, Agroathelia rolfsii; summary of the method: as §2
[9] = system: Athelia rolfsii; assay: Antifungal activity against Athelia rolfsii in tomato plants grown on fungal infested soil assessed as healthy tomato plants stands at 0.728 mL ai/150 cm3 of soil measured 35 days after transplanting; type: functional, Agroathelia rolfsii; summary of the method: as §2
[10] = system: Athelia rolfsii; assay: Antifungal activity against Athelia rolfsii in tomato plants grown on fungal infested soil assessed as healthy tomato plants stands at 5 % aqueous emulsion of compound measured 35 days after transplanting; type: functional, Agroathelia rolfsii
Summary of the method: (§3)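 Tomato greenhouse test. S. rolfsii was grown in potato dextrose broth, then held in water at 20 °C for 3-4 weeks. Inoculum was mixed into autoclaved composted soil (10 flasks per 2.5 kg) and kept about 5-7 days at roughly 25 °C. Aqueous emulsion was incorporated at 5.0 mL per 150 cm3 of soil. Wilting and mortality were scored weekly after transplanting and given as the proportion of symptomless plants. Controls were uninfested soil and infested untreated soil; analysed as repeated measures ANOVA.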

[11] = system: Athelia rolfsii; assay: Antifungal activity against Athelia rolfsii in tomato plants grown on fungal infested soil assessed as healthy tomato plants stands at 10 % aqueous emulsion of compound measured 35 days after transplanting; type: functional, Agroathelia rolfsii; summary of the method: as §3
[12] = system: Athelia rolfsii; assay: Antifungal activity against Athelia rolfsii in tomato plants grown on fungal infested soil assessed as healthy tomato plants stands at 1 % aqueous emulsion of compound measured 35 days after transplanting; type: functional, organism-based; conditions: Agroathelia rolfsii; summary of the method: as §3
[13] = system: Athelia rolfsii; assay: Antifungal activity against Athelia rolfsii in tomato plants grown on fungal infested soil assessed as healthy tomato plants stands at 1 % aqueous emulsion of compound measured 7 days after transplanting; type: functional, Agroathelia rolfsii; summary of the method: as §3

Compound: CCCCC(CC)c1cc(C)cc(=O)o1 (stereo not given)
- EC50 [1]: 151 µg/mL (≈ 725 µM)
- EC50 [2]: 277 µg/mL (≈ 1330 µM)
- EC50 [3]: 262 µg/mL (≈ 1260 µM)
- EC50 [4]: 303 µg/mL (≈ 1460 µM)
- EC50 [5]: 184 µg/mL (≈ 882 µM)
- EC50 [6]: 349 µg/mL (≈ 1680 µM)

Compound: COCC(=O)N(c1c(C)cccc1C)C(C)C(=O)OC (stereo not given) [METALAXYL]
- Activity [7]: 34.3 µg/mL
- Activity [8]: 90.3 µg/mL
- Activity [9]: 60 µg/mL

Compound: Cc1cc(C)oc(=O)c1
- EC50 [1]: 1140 µg/mL (≈ 9190 µM)
- EC50 [2]: 451 µg/mL (≈ 3630 µM)
- EC50 [3]: 824 µg/mL (≈ 6630 µM)
- EC50 [4]: 1190 µg/mL (≈ 9550 µM)
- EC50 [5]: 493 µg/mL (≈ 3970 µM)
- EC50 [6]: 713 µg/mL (≈ 5740 µM)

Compound: CCCCCCCCCc1cc(C)cc(=O)o1
- EC50 [1]: 284 µg/mL (≈ 1200 µM)
- EC50 [2]: 204 µg/mL (≈ 863 µM)
- EC50 [3]: 352 µg/mL (≈ 1490 µM)
- EC50 [4]: 213 µg/mL (≈ 900 µM)
- EC50 [5]: 130 µg/mL (≈ 551 µM)
- EC50 [6]: 397 µg/mL (≈ 1680 µM)

Compound: CCCCCCCCc1cc(C)cc(=O)o1
- EC50 [1]: 175 µg/mL (≈ 786 µM)
- EC50 [2]: 124 µg/mL (≈ 557 µM)
- EC50 [3]: 164 µg/mL (≈ 737 µM)
- EC50 [4]: 132 µg/mL (≈ 595 µM)
- EC50 [5]: 116 µg/mL (≈ 521 µM)
- EC50 [6]: 122 µg/mL (≈ 548 µM)

Compound: CCCCCCCc1cc(C)cc(=O)o1
- EC50 [1]: 71.7 µg/mL (≈ 344 µM)
- EC50 [2]: 74.6 µg/mL (≈ 358 µM)
- EC50 [3]: 82.2 µg/mL (≈ 394 µM)
- EC50 [4]: 47 µg/mL (≈ 226 µM)
- EC50 [5]: 45 µg/mL (≈ 216 µM)
- EC50 [6]: 30.7 µg/mL (≈ 147 µM)

Compound: CCCCC(O)(Cn1cncn1)c1ccc(Cl)cc1Cl (stereo not given) [HEXACONAZOLE]
- EC50 [1]: 12.3 µg/mL (≈ 39.1 µM)
- EC50 [2]: 8.47 µg/mL (≈ 27 µM)
- EC50 [3]: 10.5 µg/mL (≈ 33.5 µM)
- EC50 [4]: 4.36 µg/mL (≈ 13.9 µM)
- EC50 [5]: 13 µg/mL (≈ 41.2 µM)
- EC50 [6]: 18.3 µg/mL (≈ 58.4 µM)

Compound: C/C=C/c1cc(C)cc(=O)o1
- EC50 [1]: 95.5 µg/mL (≈ 636 µM)
- EC50 [2]: 102 µg/mL (≈ 680 µM)
- EC50 [3]: 276 µg/mL (≈ 1840 µM)
- EC50 [4]: 361 µg/mL (≈ 2400 µM)
- EC50 [5]: 294 µg/mL (≈ 1950 µM)
- EC50 [6]: 404 µg/mL (≈ 2690 µM)

Compound: CC(C)=Cc1cc(C)cc(=O)o1
- EC50 [1]: 264 µg/mL (≈ 1610 µM)
- EC50 [2]: 206 µg/mL (≈ 1250 µM)
- EC50 [3]: 377 µg/mL (≈ 2300 µM)
- EC50 [4]: 328 µg/mL (≈ 2000 µM)
- EC50 [5]: 286 µg/mL (≈ 1740 µM)
- EC50 [6]: 323 µg/mL (≈ 1960 µM)

Compound: CCCCCCCCCCc1cc(C)cc(=O)o1
- EC50 [1]: 594 µg/mL (≈ 2370 µM)
- EC50 [2]: 287 µg/mL (≈ 1150 µM)
- EC50 [3]: 548 µg/mL (≈ 2190 µM)
- EC50 [4]: 649 µg/mL (≈ 2590 µM)
- EC50 [5]: 267 µg/mL (≈ 1070 µM)
- EC50 [6]: 562 µg/mL (≈ 2250 µM)

Compound: CCCc1cc(C)cc(=O)o1
- EC50 [1]: 288 µg/mL (≈ 1890 µM)
- EC50 [2]: 573 µg/mL (≈ 3760 µM)
- EC50 [3]: 329 µg/mL (≈ 2160 µM)
- EC50 [4]: 562 µg/mL (≈ 3700 µM)
- EC50 [5]: 149 µg/mL (≈ 982 µM)
- EC50 [6]: 251 µg/mL (≈ 1650 µM)

Compound: Cc1cc(CCl)oc(=O)c1
- EC50 [1]: 102 µg/mL (≈ 643 µM)
- EC50 [2]: 122 µg/mL (≈ 769 µM)
- EC50 [3]: 72.1 µg/mL (≈ 455 µM)
- EC50 [4]: 111 µg/mL (≈ 701 µM)
- EC50 [5]: 22.8 µg/mL (≈ 143 µM)
- EC50 [6]: 46.9 µg/mL (≈ 296 µM)

Compound: CCc1cc(C)cc(=O)o1
- EC50 [1]: 580 µg/mL (≈ 4200 µM)
- EC50 [2]: 408 µg/mL (≈ 2950 µM)
- EC50 [3]: 267 µg/mL (≈ 1940 µM)
- EC50 [4]: 626 µg/mL (≈ 4530 µM)
- EC50 [5]: 690 µg/mL (≈ 5000 µM)
- EC50 [6]: 665 µg/mL (≈ 4820 µM)

Compound: CCCCCc1cc(C)cc(=O)o1
- EC50 [1]: 20.6 µg/mL (≈ 114 µM)
- EC50 [2]: 39.1 µg/mL (≈ 217 µM)
- EC50 [3]: 36.8 µg/mL (≈ 204 µM)
- EC50 [4]: 34.2 µg/mL (≈ 190 µM)
- EC50 [5]: 34.5 µg/mL (≈ 191 µM)
- EC50 [6]: 22.4 µg/mL (≈ 125 µM)

Compound: CCCCc1cc(C)cc(=O)o1
- EC50 [1]: 143 µg/mL (≈ 859 µM)
- EC50 [2]: 227 µg/mL (≈ 1370 µM)
- EC50 [3]: 235 µg/mL (≈ 1410 µM)
- EC50 [4]: 212 µg/mL (≈ 1280 µM)
- EC50 [5]: 50.1 µg/mL (≈ 301 µM)
- EC50 [6]: 78 µg/mL (≈ 469 µM)

Compound: Cc1cc(CC(C)C)oc(=O)c1
- EC50 [1]: 37 µg/mL (≈ 223 µM)
- EC50 [2]: 52.4 µg/mL (≈ 315 µM)
- EC50 [3]: 47.3 µg/mL (≈ 284 µM)
- EC50 [4]: 68.4 µg/mL (≈ 412 µM)
- EC50 [5]: 48.7 µg/mL (≈ 293 µM)
- EC50 [6]: 39.5 µg/mL (≈ 237 µM)

Compound: C=C(C)c1cc(C)cc(=O)o1
- EC50 [1]: 189 µg/mL (≈ 1260 µM)
- EC50 [2]: 337 µg/mL (≈ 2240 µM)
- EC50 [3]: 338 µg/mL (≈ 2250 µM)
- EC50 [4]: 374 µg/mL (≈ 2490 µM)
- EC50 [5]: 206 µg/mL (≈ 1370 µM)
- EC50 [6]: 180 µg/mL (≈ 1200 µM)

Compound: CCCCCCc1cc(C)cc(=O)o1
- Activity [10]: > 60%
- Activity [11]: 92.4%
- Activity [12]: inactive
- Activity [13]: 20%
- EC50 [1]: 14.9 µg/mL (≈ 76.7 µM)
- EC50 [2]: 16.6 µg/mL (≈ 85.5 µM)
- EC50 [3]: 31 µg/mL (≈ 159 µM)
- EC50 [4]: 24.5 µg/mL (≈ 126 µM)
- EC50 [5]: 18.7 µg/mL (≈ 96 µM)
- EC50 [6]: 15.1 µg/mL (≈ 77.7 µM)

Compound: Cc1cc(C(C)C)oc(=O)c1
- EC50 [1]: 437 µg/mL (≈ 2870 µM)
- EC50 [2]: 475 µg/mL (≈ 3120 µM)
- EC50 [3]: 1210 µg/mL (≈ 7930 µM)
- EC50 [4]: 403 µg/mL (≈ 2650 µM)
- EC50 [5]: 437 µg/mL (≈ 2870 µM)
- EC50 [6]: 313 µg/mL (≈ 2060 µM)

Source: ChEMBL document CHEMBL3045854, “Antifungal activity of 4-methyl-6-alkyl-2H-pyran-2-ones” (2006)
